Measurements published in ChEMBL document CHEMBL3526048, “In vitro metabolism of rivoglitazone, a novel peroxisome proliferator-activated receptor γ agonist, in rat, monkey, and human liver microsomes and freshly isolated hepatocytes” (Drug Metab Dispos, 2011).

Assays:
Cytochrome P450 3A4 [1] = target: T1, Cytochrome P450 3A4 (Homo sapiens, UniProt P08684); experiment: Activity of human CYP3A4 expressed in microsomes isolated from baculovirus infected insect cell assessed as enzyme-mediated compound formation treated with [14C]-rivoglitazone at 20 uM after 2 hrs by radio-HPLC/LC-MS/MS analysis in presence of NADPH-generating system; format: ADME
Method in brief: (§1)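 Baculovirus-insect-cell microsomes expressing the human CYP (1 mg/ml protein) were incubated with [14C]rivoglitazone (20 μM) in 50 mM potassium phosphate (pH 7.4) or 100 mM Tris-HCl (pH 7.5) with an NADPH-generating system (2 mM NADP+, 20 mM glucose 6-phosphate, 2 units/ml G6PDH, 10 mM MgCl2) for 2 h at 37°C. Insect-cell control supersomes served as the control. Reactions were stopped with acetonitrile, and the concentrated supernatants were analysed by radio-HPLC, LC-MS and LC-MS/MS.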

Cytochrome P450 3A5 = Cytochrome P450 3A5 (Homo sapiens, UniProt P20815); experiment: Activity of human CYP3A5 expressed in microsomes isolated from baculovirus infected insect cell assessed as enzyme-mediated 3-(4-((6-methoxy-1-methyl-1H-benzo[d]imidazol-2-yl)methoxy)phenyl)-2-(methylsulfonyl)propanamide formation at 20 uM after 2 hrs by radio-HPLC/LC-MS/MS analysis in presence of NADPH-generating system/SAM; format: ADME
Method in brief: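 cDNA-expressed human CYP3A5 in baculovirus-insect-cell microsomes (1 mg/ml protein) was incubated with [¹⁴C]rivoglitazone (20 μM) in 50 mM potassium phosphate (pH 7.4) or 100 mM Tris-HCl (pH 7.5). NADPH-generating system: 2 mM NADP⁺, 20 mM glucose 6-phosphate, 2 units/ml G6PDH, 10 mM MgCl₂. Incubation ran 2 h at 37°C with shaking; insect-cell control supersomes served as control. Acetonitrile stop, supernatant concentrated, then radio-HPLC, LC-MS and LC-MS/MS.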

[2] = Drug metabolism in monkey hepatocytes assessed as formation of 2-hydroxy-3-(4-((6-methoxy-1-methyl-1H-benzo[d]imidazol-2-yl)methoxy)phenyl)propanamide at 30 uM after 3 hrs by radio-HPLC/LC-MS/MS analysis in presence of NADPH-generating system and NADPH-generating system/SAM; details: cynomolgus monkey
Cytochrome P450 2C9 = Cytochrome P450 2C9 (Homo sapiens, UniProt P11712); experiment: Activity of human CYP2C9 expressed in microsomes isolated from baculovirus infected insect cell assessed as enzyme-mediated 2-hydroxy-3-(4-((6-methoxy-1-methyl-1H-benzo[d]imidazol-2-yl)methoxy)phenyl)propanamide formation at 20 uM after 2 hrs by radio-HPLC/LC-MS/MS analysis in presence of NADPH-generating system and NADPH-generating system/SAM; format: ADME
[3] = target: T2, UDP-glucuronosyltransferase 1A1 (Homo sapiens, UniProt P22309); experiment: Activity of human UGT1A1 expressed in microsomes isolated from baculovirus infected insect cell assessed as enzyme-mediated (2S,3S,4S,5R,6R)-6-((1-carboxy-2-(4-((6-methoxy-1-methyl-1H-benzo[d]imidazol-2-yl)methoxy)phenyl)ethylthio)carbonylamino)-3,4,5-trihydroxytetrahydro-2H-pyran-2-carboxylic acid formation at 20 uM after 4 hrs by radio-HPLC/LC-MS/MS analysis in presence of UDPGA; format: ADME
T2 sequence (P22309 whole entry): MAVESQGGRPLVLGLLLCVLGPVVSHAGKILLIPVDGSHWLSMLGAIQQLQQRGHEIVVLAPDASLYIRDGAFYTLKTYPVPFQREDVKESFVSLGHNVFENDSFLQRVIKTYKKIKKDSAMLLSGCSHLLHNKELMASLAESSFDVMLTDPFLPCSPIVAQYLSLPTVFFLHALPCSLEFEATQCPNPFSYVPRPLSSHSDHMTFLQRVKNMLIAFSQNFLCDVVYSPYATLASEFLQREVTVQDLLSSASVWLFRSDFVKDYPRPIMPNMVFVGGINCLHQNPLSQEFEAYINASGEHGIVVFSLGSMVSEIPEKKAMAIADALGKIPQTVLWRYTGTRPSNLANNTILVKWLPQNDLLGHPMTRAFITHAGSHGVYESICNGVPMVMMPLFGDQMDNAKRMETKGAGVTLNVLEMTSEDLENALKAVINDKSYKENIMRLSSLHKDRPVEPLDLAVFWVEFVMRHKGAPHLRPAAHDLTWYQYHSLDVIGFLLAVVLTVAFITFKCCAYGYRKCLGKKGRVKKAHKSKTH
Method in brief: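 Alamethicin (50 μg/mg protein, 15 min on ice) pretreated expressed human UGT microsomes (1 mg/ml protein) from baculovirus-infected insect cells. Incubation with [¹⁴C]rivoglitazone (20 μM) in 100 mM Tris-HCl (pH 7.5) with 10 mM MgCl₂, started by 5 mM UDPGA, 4 h at 37°C with shaking. UGT insect-cell control supersomes were run alongside. Acetonitrile stop, concentrated supernatant analysed by radio-HPLC, LC-MS and LC-MS/MS.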

Cytochrome P450 2C8 = target: T3, Cytochrome P450 2C8 (Homo sapiens, UniProt P10632); experiment: Activity of human CYP2C8 expressed in microsomes isolated from baculovirus infected insect cell assessed as enzyme-mediated 5-(4-((6-hydroxy-1-methyl-1H-benzo[d]imidazol-2-yl)methoxy)benzyl)thiazolidine-2,4-dione formation at 20 uM after 2 hrs by radio-HPLC/LC-MS/MS analysis in presence of NADPH-generating system and NADPH-generating system/SAM; format: ADME
T3 sequence (P10632 whole entry): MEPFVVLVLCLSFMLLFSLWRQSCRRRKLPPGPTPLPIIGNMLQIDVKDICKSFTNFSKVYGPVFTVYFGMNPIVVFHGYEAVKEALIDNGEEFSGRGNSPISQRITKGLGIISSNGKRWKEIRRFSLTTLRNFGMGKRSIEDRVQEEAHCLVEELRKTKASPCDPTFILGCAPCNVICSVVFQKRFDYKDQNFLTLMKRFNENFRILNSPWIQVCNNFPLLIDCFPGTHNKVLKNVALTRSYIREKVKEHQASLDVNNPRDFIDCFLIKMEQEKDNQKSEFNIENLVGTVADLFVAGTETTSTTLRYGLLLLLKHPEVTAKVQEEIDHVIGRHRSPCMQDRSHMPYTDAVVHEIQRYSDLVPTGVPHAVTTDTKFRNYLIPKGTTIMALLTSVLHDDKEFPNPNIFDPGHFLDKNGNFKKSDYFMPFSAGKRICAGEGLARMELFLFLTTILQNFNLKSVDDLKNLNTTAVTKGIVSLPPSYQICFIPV
Method in brief: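 Baculovirus/insect-cell microsomes expressing single human CYPs, 1 mg/ml protein, with 50 mM potassium phosphate (pH 7.4) or 100 mM Tris-HCl (pH 7.5). NADPH-generating system: 2 mM NADP⁺, 20 mM glucose 6-phosphate, 2 units/ml G6PDH, 10 mM MgCl₂. [¹⁴C]rivoglitazone at 20 μM, 2 h at 37°C with shaking. Control used insect-cell control supersomes. Stopped with acetonitrile; supernatant concentrated under nitrogen; metabolites analysed by radio-HPLC, LC-MS and LC-MS/MS.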

Cytochrome P450 3A4 [4] = target: T1, Cytochrome P450 3A4; experiment: Activity of human CYP3A4 expressed in microsomes isolated from baculovirus infected insect cell assessed as enzyme-mediated 2-amino-3-((1-carboxy-2-(4-((6-methoxy-1-methyl-1H-benzo[d]imidazol-2-yl)methoxy)phenyl)ethyl)disulfanyl)propanoic acid formation at 20 uM after 2 hrs by radio-HPLC/LC-MS/MS analysis; format: ADME; method in brief: as §1

T1 sequence (P08684 whole entry): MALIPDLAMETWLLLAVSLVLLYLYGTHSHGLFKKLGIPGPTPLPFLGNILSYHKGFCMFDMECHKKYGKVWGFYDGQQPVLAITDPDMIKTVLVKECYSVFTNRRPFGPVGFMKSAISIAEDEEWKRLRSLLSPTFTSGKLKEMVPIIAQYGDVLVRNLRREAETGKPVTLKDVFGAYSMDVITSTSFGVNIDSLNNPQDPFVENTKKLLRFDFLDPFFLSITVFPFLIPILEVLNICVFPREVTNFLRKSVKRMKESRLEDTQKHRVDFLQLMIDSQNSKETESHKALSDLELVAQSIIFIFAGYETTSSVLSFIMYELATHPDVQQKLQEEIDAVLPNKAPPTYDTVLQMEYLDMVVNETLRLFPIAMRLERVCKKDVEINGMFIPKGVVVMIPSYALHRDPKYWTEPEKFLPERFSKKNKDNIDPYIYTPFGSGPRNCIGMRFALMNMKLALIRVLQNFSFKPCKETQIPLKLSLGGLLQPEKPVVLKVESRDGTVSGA
Cytochrome P450 3A5, sequence (P20815 whole entry): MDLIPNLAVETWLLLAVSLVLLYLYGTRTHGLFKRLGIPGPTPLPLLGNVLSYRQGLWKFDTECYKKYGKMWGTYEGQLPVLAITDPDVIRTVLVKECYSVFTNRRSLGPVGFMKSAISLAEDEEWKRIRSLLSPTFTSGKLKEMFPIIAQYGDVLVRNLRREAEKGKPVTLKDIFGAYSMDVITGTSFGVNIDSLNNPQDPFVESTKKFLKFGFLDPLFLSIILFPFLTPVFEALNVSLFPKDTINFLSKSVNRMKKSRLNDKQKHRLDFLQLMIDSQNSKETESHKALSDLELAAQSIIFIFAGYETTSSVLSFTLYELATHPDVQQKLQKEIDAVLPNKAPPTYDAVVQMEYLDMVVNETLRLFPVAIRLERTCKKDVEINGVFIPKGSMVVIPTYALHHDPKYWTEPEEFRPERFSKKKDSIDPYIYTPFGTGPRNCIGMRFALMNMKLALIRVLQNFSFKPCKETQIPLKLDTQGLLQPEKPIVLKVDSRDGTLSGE
Cytochrome P450 2C9, sequence (P11712 whole entry): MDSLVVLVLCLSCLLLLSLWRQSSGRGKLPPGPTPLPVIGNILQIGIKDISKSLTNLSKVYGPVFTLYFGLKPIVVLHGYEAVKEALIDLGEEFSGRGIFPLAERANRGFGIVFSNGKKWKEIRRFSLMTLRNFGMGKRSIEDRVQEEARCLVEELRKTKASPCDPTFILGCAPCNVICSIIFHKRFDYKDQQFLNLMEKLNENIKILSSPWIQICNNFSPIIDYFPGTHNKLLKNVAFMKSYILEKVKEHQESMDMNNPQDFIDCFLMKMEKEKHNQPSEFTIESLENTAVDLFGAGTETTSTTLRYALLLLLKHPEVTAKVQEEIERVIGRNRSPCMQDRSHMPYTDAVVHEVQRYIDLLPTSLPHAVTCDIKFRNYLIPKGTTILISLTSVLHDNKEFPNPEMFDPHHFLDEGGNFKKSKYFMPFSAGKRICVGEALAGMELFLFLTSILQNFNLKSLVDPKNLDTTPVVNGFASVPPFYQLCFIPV

In the case of `COc1ccc2nc(COc3ccc(CC(S)C(=O)O)cc3)n(C)c2c1` (configuration not stated), the Drug metabolism (Cytochrome P450 3A4 [1]) is reported as “metabolite_detected”.

With `COc1ccc2nc(COc3ccc(C[14CH]4SC(=O)NC4=O)cc3)n(C)c2c1.Cl` (racemic) the Drug metabolism (Cytochrome P450 3A5) was “metabolite_not_detected”, the Drug metabolism [2] was “metabolite_not_detected” and the Drug metabolism (Cytochrome P450 2C9) was “metabolite_detected”. The Drug metabolism [3] was “metabolite_not_detected”, the Drug metabolism (Cytochrome P450 2C8) was “metabolite_detected” and the Drug metabolism (Cytochrome P450 3A4 [4]) was “metabolite_not_detected”.
